Results reported in ChEMBL document CHEMBL1146380, “Synthesis, antimicrobial activity, and QSAR studies of furan-3-carboxamides” (2007).
Active and inactive are the calls of the source.

Key:
Candida albicans = assay: Antimicrobial activity against Candida albicans ATCC 44373 by broth microdilution method; type: functional
Method in brief: (§1)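 Yeasts grown on potato dextrose agar. Inoculum was standardized by McFarland turbidity as for bacteria, into RPMI 1640 broth (M27-A2). DMSO-dissolved compound was tested in twofold dilutions from 320 to 1.25 at 35 °C for 24 h, in duplicate. MIC was the lowest concentration completely inhibiting visible growth. Fungicidal concentration was read by subculturing 20 µL from clear wells on Sabouraud dextrose agar at 35 °C.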

Candida dubliniensis = assay: Antimicrobial activity against Candida dubliniensis CBS 7987 by broth microdilution method; type: functional; method in brief: as §1
Nakaseomyces glabratus = assay: Antimicrobial activity against Candida glabrata […] by broth microdilution method; type: functional; method in brief: as §1
[1] = tested on: Cryptococcus deneoformans; assay: Antimicrobial activity against Cryptococcus neoformans var.neoformans serotype D ATCC 28952 by broth microdilution method; type: functional
Method in brief: (§2)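 Organism grown on potato dextrose agar, with turbidity-standardized inoculum in RPMI 1640 broth (M27-A2). DMSO-dissolved compound was tested in twofold dilutions from 320 to 1.25 at 35 °C, incubated up to 72 h, in duplicate. MIC was the lowest concentration with no visible growth. Cidal concentration was read by subculturing 20 µL from clear wells on Sabouraud dextrose agar, incubated for the same period.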

Saccharomyces cerevisiae = assay: Antimicrobial activity against Saccharomyces cerevisiae ATCC 2601 by broth microdilution method; type: functional; method in brief: as §2
Staphylococcus aureus = assay: Antimicrobial activity against Staphylococcus aureus ATCC 25923 by broth microdilution method; type: functional; conditions: for MBC: read-out: MFC
Method in brief: (§3)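 Bacteria grown overnight on Mueller–Hinton agar. Colonies were suspended in saline to McFarland turbidity (about 10^8 cfu/mL), diluted 1:100 in saline, then 1:20 in Mueller–Hinton broth, giving 5 · 10^4 cfu/mL per well. DMSO-dissolved compound was tested in twofold dilutions from 320 to 1.25 at 35 °C for 24 h. MIC was the lowest concentration with no visible turbidity (M7-A4). Bactericidal concentration was read by subculturing clear wells on Mueller–Hinton agar.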

Klebsiella pneumoniae = assay: Antimicrobial activity against Klebsiella pneumoniae ATCC 1003 by broth microdilution method; type: functional; conditions: for MBC: read-out: MFC; method in brief: as §3
Escherichia coli = assay: Antimicrobial activity against Escherichia coli ATCC 25922 by broth microdilution method; type: functional; method in brief: as §3
[2] = (§4) Antimicrobial activity against Salmonella setubal ATCC 19196 by broth microdilution method; type: functional, Salmonella enterica subsp. enterica serovar Setubal; conditions: Salmonella enterica; method in brief: as §3
[3] = tested on: Salmonella enterica subsp. enterica serovar Setubal; assay: as §4; type: functional; method in brief: as §3
Prototheca zopfii = assay: Antimicrobial activity against Prototheca zopfii by broth microdilution method; type: functional; method in brief: as §2
Pseudomonas aeruginosa = assay: Antimicrobial activity against Pseudomonas aeruginosa ATCC 27853 by broth microdilution method; type: functional; method in brief: as §3
Rhizopus arrhizus = assay: Antimicrobial activity against Rhizopus oryzae isolate by broth microdilution method; type: functional
Sporothrix schenckii = assay: Antimicrobial activity against Sporothrix schenckii ATCC 1146 by broth microdilution method; type: functional
Fusarium solani = assay: Antimicrobial activity against Fusarium solani isolate by broth microdilution method; type: functional
Aspergillus fumigatus = assay: Antimicrobial activity against Aspergillus fumigatus isolate by broth microdilution method; type: functional
Aspergillus flavus = assay: Antimicrobial activity against Aspergillus flavus isolate by broth microdilution method; type: functional
Aspergillus niger = assay: Antimicrobial activity against Aspergillus niger isolate by broth microdilution method; type: functional
Aspergillus terreus = assay: Antimicrobial activity against Aspergillus terreus isolate by broth microdilution method; type: functional
Scedosporium boydii = assay: Antimicrobial activity against Pseudallescheria boydii isolate by broth microdilution method; type: functional

O=C(NNc1c(F)c(F)c(F)c(F)c1F)c1ccoc1
inactive: Activity (Nakaseomyces glabratus) | Activity (Saccharomyces cerevisiae) | Activity (Staphylococcus aureus) | Activity (Klebsiella pneumoniae) | Activity (Escherichia coli) | Activity [3] | Activity (Pseudomonas aeruginosa) | Activity (Aspergillus fumigatus) | Activity (Aspergillus flavus) | Activity (Scedosporium boydii)
320 µg/mL: MFC (Candida albicans) | MIC (Candida albicans) | MFC (Candida dubliniensis) | MIC (Nakaseomyces glabratus) | MFC [1] | MIC [1] | MIC (Staphylococcus aureus) | MIC (Klebsiella pneumoniae) | MIC (Escherichia coli) | MIC [2] | MFC (Prototheca zopfii) | MIC (Pseudomonas aeruginosa) | MFC (Rhizopus arrhizus) | MIC (Rhizopus arrhizus) | MFC (Sporothrix schenckii) | MIC (Sporothrix schenckii) | MFC (Aspergillus niger) | MIC (Aspergillus niger) | MFC (Aspergillus terreus) | MIC (Aspergillus terreus)
160 µg/mL: MIC (Candida dubliniensis)
80 µg/mL: MIC (Prototheca zopfii) | MFC (Fusarium solani) | MIC (Fusarium solani)

O=C(NNc1ccccc1)c1ccoc1
320 µg/mL: MFC (Candida albicans) | MIC (Candida albicans) | MFC (Candida dubliniensis) | MIC (Candida dubliniensis) | MIC (Nakaseomyces glabratus) | MFC (Saccharomyces cerevisiae) | MIC (Saccharomyces cerevisiae) | MIC (Staphylococcus aureus) | MIC (Klebsiella pneumoniae) | MIC (Escherichia coli) | MIC [2] | MFC (Prototheca zopfii) | MIC (Pseudomonas aeruginosa) | MFC (Rhizopus arrhizus) | MIC (Rhizopus arrhizus) | MFC (Sporothrix schenckii) | MFC (Scedosporium boydii)
40 µg/mL: MFC (Aspergillus niger) | MFC (Aspergillus terreus) | MIC (Aspergillus terreus)
inactive: Activity (Nakaseomyces glabratus) | Activity (Staphylococcus aureus) | Activity (Klebsiella pneumoniae) | Activity (Escherichia coli) | Activity [3] | Activity (Pseudomonas aeruginosa)
2.5 µg/mL: MFC (Fusarium solani) | MIC (Fusarium solani)
10 µg/mL: MIC (Sporothrix schenckii) | MIC (Aspergillus flavus) | MIC (Scedosporium boydii)
160 µg/mL: MFC [1] | MIC [1] | MIC (Prototheca zopfii)
20 µg/mL: MFC (Aspergillus fumigatus) | MIC (Aspergillus fumigatus) | MFC (Aspergillus flavus) | MIC (Aspergillus niger)

O=C(NCc1ccncc1)c1ccoc1
80 µg/mL: MIC (Staphylococcus aureus)
320 µg/mL: MFC (Candida dubliniensis) | MIC (Candida dubliniensis) | MFC [1] | MIC [1] | MBC (Staphylococcus aureus) | MIC (Klebsiella pneumoniae) | MIC (Escherichia coli) | MIC [2] | MIC (Pseudomonas aeruginosa) | MFC (Rhizopus arrhizus) | MIC (Rhizopus arrhizus) | MFC (Sporothrix schenckii) | MIC (Sporothrix schenckii) | MIC (Fusarium solani) | MIC (Aspergillus fumigatus) | MFC (Aspergillus niger) | MIC (Aspergillus niger) | MFC (Aspergillus terreus) | MIC (Aspergillus terreus) | MFC (Scedosporium boydii) | MIC (Scedosporium boydii)
inactive: Activity (Candida albicans) | Activity (Nakaseomyces glabratus) | Activity (Saccharomyces cerevisiae) | Activity (Klebsiella pneumoniae) | Activity (Escherichia coli) | Activity [3] | Activity (Pseudomonas aeruginosa) | Activity (Fusarium solani) | Activity (Aspergillus fumigatus) | Activity (Aspergillus flavus)
160 µg/mL: MFC (Prototheca zopfii) | MIC (Prototheca zopfii)

O=C(NCCCO)c1ccoc1
320 µg/mL: MIC (Saccharomyces cerevisiae) | MBC (Staphylococcus aureus) | MIC (Klebsiella pneumoniae) | MFC (Rhizopus arrhizus) | MIC (Rhizopus arrhizus) | MFC (Sporothrix schenckii) | MIC (Sporothrix schenckii) | MFC (Fusarium solani) | MIC (Fusarium solani) | MIC (Aspergillus fumigatus) | MIC (Aspergillus niger) | MFC (Aspergillus terreus) | MIC (Aspergillus terreus) | MFC (Scedosporium boydii) | MIC (Scedosporium boydii)
inactive: Activity (Saccharomyces cerevisiae) | Activity (Klebsiella pneumoniae) | Activity (Escherichia coli) | Activity [3] | Activity (Aspergillus fumigatus) | Activity (Aspergillus flavus) | Activity (Aspergillus niger)
160 µg/mL: MFC (Candida albicans) | MFC (Candida dubliniensis) | MIC (Candida dubliniensis) | MFC (Nakaseomyces glabratus) | MIC (Nakaseomyces glabratus) | MIC (Staphylococcus aureus) | MFC (Prototheca zopfii) | MIC (Prototheca zopfii) | MBC (Pseudomonas aeruginosa) | MIC (Pseudomonas aeruginosa)
40 µg/mL: MIC [1]
80 µg/mL: MIC (Candida albicans) | MFC [1]

O=C(Nc1nc[nH]n1)c1ccoc1
40 µg/mL: MIC (Candida dubliniensis)
80 µg/mL: MFC (Candida albicans) | MIC (Candida albicans) | MFC (Candida dubliniensis) | MFC (Nakaseomyces glabratus) | MIC (Nakaseomyces glabratus) | MFC [1]
320 µg/mL: MFC (Saccharomyces cerevisiae) | MIC (Klebsiella pneumoniae) | MBC (Klebsiella pneumoniae) | MIC (Escherichia coli) | MIC [2] | MBC (Pseudomonas aeruginosa) | MIC (Rhizopus arrhizus) | MFC (Sporothrix schenckii) | MIC (Fusarium solani) | MIC (Aspergillus fumigatus) | MIC (Aspergillus niger) | MFC (Scedosporium boydii) | MIC (Scedosporium boydii)
inactive: Activity (Escherichia coli) | Activity [3] | Activity (Rhizopus arrhizus) | Activity (Fusarium solani) | Activity (Aspergillus fumigatus) | Activity (Aspergillus flavus) | Activity (Aspergillus terreus)
20 µg/mL: MIC [1]
160 µg/mL: MIC (Saccharomyces cerevisiae) | MIC (Staphylococcus aureus) | MBC (Staphylococcus aureus) | MFC (Prototheca zopfii) | MIC (Prototheca zopfii) | MIC (Pseudomonas aeruginosa) | MIC (Sporothrix schenckii)

O=C(NCCC1CCN(Cc2ccccc2)CC1)c1ccoc1
inactive: Activity [1] | Activity [3] | Activity (Pseudomonas aeruginosa) | Activity (Rhizopus arrhizus) | Activity (Sporothrix schenckii) | Activity (Fusarium solani) | Activity (Aspergillus fumigatus) | Activity (Aspergillus flavus) | Activity (Aspergillus niger) | Activity (Aspergillus terreus)
160 µg/mL: MIC (Candida albicans) | MFC (Candida dubliniensis) | MIC (Candida dubliniensis) | MFC (Saccharomyces cerevisiae) | MBC (Staphylococcus aureus) | MIC (Klebsiella pneumoniae) | MIC (Escherichia coli)
320 µg/mL: MFC (Candida albicans) | MFC (Nakaseomyces glabratus) | MIC (Nakaseomyces glabratus) | MIC [1] | MBC (Klebsiella pneumoniae) | MBC (Escherichia coli) | MIC [2] | MFC (Prototheca zopfii) | MIC (Prototheca zopfii) | MIC (Rhizopus arrhizus) | MIC (Fusarium solani) | MIC (Aspergillus fumigatus) | MIC (Aspergillus flavus) | MIC (Aspergillus niger) | MIC (Aspergillus terreus)
20 µg/mL: MIC (Pseudomonas aeruginosa) | MIC (Sporothrix schenckii)
40 µg/mL: MIC (Staphylococcus aureus) | MIC (Scedosporium boydii)
80 µg/mL: MIC (Saccharomyces cerevisiae) | MFC (Scedosporium boydii)

O=C(NCc1cccnc1)c1ccoc1
160 µg/mL: MIC [1] | MFC (Prototheca zopfii) | MIC (Prototheca zopfii) | MFC (Scedosporium boydii) | MIC (Scedosporium boydii)
inactive: Activity (Candida albicans) | Activity (Candida dubliniensis) | Activity (Nakaseomyces glabratus) | Activity (Staphylococcus aureus) | Activity (Klebsiella pneumoniae) | Activity (Escherichia coli) | Activity [3] | Activity (Pseudomonas aeruginosa) | Activity (Fusarium solani) | Activity (Aspergillus flavus) | Activity (Aspergillus terreus)
320 µg/mL: MIC (Candida dubliniensis) | MFC [1] | MFC (Saccharomyces cerevisiae) | MIC (Saccharomyces cerevisiae) | MIC (Staphylococcus aureus) | MIC (Klebsiella pneumoniae) | MIC (Escherichia coli) | MIC [2] | MIC (Pseudomonas aeruginosa) | MFC (Rhizopus arrhizus) | MIC (Rhizopus arrhizus) | MFC (Sporothrix schenckii) | MIC (Sporothrix schenckii) | MIC (Fusarium solani) | MFC (Aspergillus fumigatus) | MIC (Aspergillus fumigatus) | MFC (Aspergillus niger) | MIC (Aspergillus niger) | MIC (Aspergillus terreus)

CN(C)C(=O)c1ccoc1
inactive: Activity (Candida albicans) | Activity (Candida dubliniensis) | Activity (Nakaseomyces glabratus) | Activity [1] | MIC (Saccharomyces cerevisiae) | Activity (Staphylococcus aureus) | Activity (Klebsiella pneumoniae) | Activity (Escherichia coli) | Activity [3] | Activity (Prototheca zopfii) | Activity (Pseudomonas aeruginosa) | Activity (Fusarium solani) | Activity (Aspergillus fumigatus) | Activity (Aspergillus flavus) | Activity (Aspergillus niger) | Activity (Aspergillus terreus)
160 µg/mL: MIC (Sporothrix schenckii) | MIC (Scedosporium boydii)
320 µg/mL: MIC [1] | MIC (Staphylococcus aureus) | MIC (Klebsiella pneumoniae) | MIC [2] | MIC (Prototheca zopfii) | MIC (Pseudomonas aeruginosa) | MFC (Rhizopus arrhizus) | MIC (Rhizopus arrhizus) | MFC (Sporothrix schenckii) | MIC (Aspergillus niger) | MFC (Scedosporium boydii)
